From PubChem BioAssay
Inconclusive results are not listed.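 How the source made its calls, unless noted: active means viability increase at or above a cutoff of the median across tested compounds plus 3 SD (cut at about 8.5% in these data, passing the limit was not always enough); inconclusive means some gains above the cutoff, reason not given; inactive means the rest.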

Experiments:
[1] = OD615 S. cerevisiae growth inhibition, permissive medium, pilot counter-assay, permissive growth control for S. cerevisiae lifespan shortening project (AID 705;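 active means growth inhibition above 25% in both replicates, a cutoff set 3 SD above the mean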); details: OD615, 24 h, at 10 µM, stronger effect = higher value
How it was run: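 System: S. cerevisiae with engineered DeaD lifespan system / Measured by: absorbance (optical density) at 615 nm / Read-out: reduction in yeast growth (OD615) / Times: 4 h cell pre-growth, 24 h exposure at 30 °C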

[2] = Restrictive medium S. cerevisiae growth inhibition, OD615, pilot screen of yeast lifespan reduction project, restrictive growth control (AID 706;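 active means growth inhibition above a set limit, 3 SD over mean compound inhibition, in both replicates, cut at about 43% in these data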;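 further: modified DeaD lifespan yeast strain shifted to restrictive glucose medium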); details: OD615, 48 h, at 10 µM, stronger effect = higher value
How it was run: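 System: Engineered S. cerevisiae DeaD strain | Buffer or medium: Glucose-based CSMM-D restrictive medium | Schedule: 4 h pre-incubation, 48 h exposure at 30 °C | Technique: Optical density at 615 nm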

[3] = viability gain of MRP-1-high H69AR cells under doxorubicin, pilot screen, MRP-1 activator project, CellTiter-Glo, duplicate (AID 807); details: H69AR viability with doxorubicin, CellTiter-Glo luminescence; at 10 µM; stronger effect = higher value;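 further: compound pretreatment 18-22 h then 72 h combined with doxorubicin; 0% = doxorubicin alone and 100% = vehicle without doxorubicin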
[4] = growth suppression of beta-catenin knockout HCT116, pilot screen, human colon tumor cells (AID 823;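 active means cell viability at or below a set limit in both duplicate runs, the limit being the all-compound median minus 4 SD, cut at about 23% in these data, passing the limit was not always enough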;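 further: 0% = wells killed by 20 µM Hyamine and 100% = untreated DMSO cell wells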); details: CellTiter-Glo, 60 h, at 10 µM, stronger effect = lower value
[5] = growth suppression of PTEN-deleted HCT116, pilot screen, cell-based, HCT116 clonal line, CellTiter-Glo (AID 824;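 active means viability at or below 27.92% in each of two runs, the all-compound median minus 4 SD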;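 further: 0% = 20 µM Hyamine control and 100% = vehicle cell control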); details: 60 h, at 10 µM, stronger effect = lower value
[6] = inhibitors of the yeast RAM network, pilot screen, dse1pr::URA3 reporter, 5-FOA selection (AID 869;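 active means inhibition over a set limit, the all-compound mean plus 3 SD, in both replicate runs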;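 further: 0% = DMSO wells with no growth and 100% = 10 µM 1-NA-PP1 with full growth; RAM network block rescues cells from 5-FOA so hits raise OD615 growth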); details: S. cerevisiae dse1pr::URA3 5-FOA growth, OD615, 2 d; at 10 µM; stronger effect = higher value; strain carries analog-sensitive mutant Cbk1 kinase
[7] = RAM signaling pathway blockade in yeast – S. cerevisiae, Pdr1DBD-CYC8 efflux-inhibited sensitized strain, primary screen (AID 1298;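 active means RAM network inhibition above 8.4% in each of two replicates, 3 SD over the compound average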;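 further: 0% = DMSO untreated cells without growth and 100% = 10 µM 1-NA-PP1 full growth; higher means more yeast growth rescued from 5-FOA killing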); details: S. cerevisiae cbk1-as DSE1-URA3 strain, 5-FOA growth OD615, 2 d; at 50 µM; stronger effect = higher value

Cn1c(C(=O)N2CCCCCC2)cc2c(=O)n(C)c3ccccc3c21
inactive: growth inhibition [1] -8.92% | growth inhibition [2] -2.14% | viability increase [3] -3.27% | viability [4] 94.9% | viability [5] 92.3% | inhibition [6] 1.33% | RAM network inhibition [7] 4.52%

CCC(C#CCN1CCOCC1)(CC)OCCC#N
inactive: growth inhibition [1] -6.57% | growth inhibition [2] -3.89% | viability increase [3] -0.51% | viability [4] 97% | viability [5] 95.9% | inhibition [6] 1.35% | RAM network inhibition [7] 0.88%

Brc1ccccc1Cn1c(-c2cncs2)nc2ccccc21
inactive: growth inhibition [1] -8.58% | growth inhibition [2] 25.2% | viability increase [3] -3.44% | viability [4] 79.2% | viability [5] 73.9% | inhibition [6] 0.68% | RAM network inhibition [7] 3.2%

CCOC(=O)Cn1c(=NC(=O)CSC(C)=O)sc2ccccc21
inactive: growth inhibition [1] 0% | growth inhibition [2] 8.74% | viability increase [3] -4.54% | viability [4] 105% | viability [5] 106% | inhibition [6] 0.465% | RAM network inhibition [7] 4.02%

O=c1[nH]c(NCCCO)nc2c1C1(CCCC1)Cc1ccccc1-2
inactive: growth inhibition [1] -1.02% | growth inhibition [2] -4.91% | viability increase [3] -0.94% | viability [4] 97.1% | viability [5] 96.2% | inhibition [6] -0.175% | RAM network inhibition [7] 6.67%

CC(C)C12CN3CC(C(C)C)(CN(C1)C3c1ccccc1)C2O (stereo unspecified)
inactive: growth inhibition [1] 6% | growth inhibition [2] 2.74% | viability increase [3] -1.42% | viability [4] 96.2% | viability [5] 93.6% | inhibition [6] 1.8% | RAM network inhibition [7] 3.93%

COCCOC(=O)C1=C(C)NC2=C(C(=O)CCC2)C1c1ccc(N(C)C)cc1 (stereo unspecified)
inactive: growth inhibition [1] -4.38% | growth inhibition [2] -19.9% | viability increase [3] -1.53% | viability [4] 98.6% | viability [5] 93.4% | inhibition [6] 0.975% | RAM network inhibition [7] 4.47%

CC(=O)Nc1ccc(OCC=C(Cl)Cl)cc1
inactive: growth inhibition [1] 2.81% | growth inhibition [2] 5.66% | viability increase [3] 1.02% | viability [4] 97.2% | viability [5] 102% | inhibition [6] 0.805% | RAM network inhibition [7] 1.16%

COc1cccc(NC(=O)c2cccnc2)c1
inactive: growth inhibition [1] -5.19% | growth inhibition [2] 7.85% | viability increase [3] 1.59% | viability [4] 100% | viability [5] 87.2% | inhibition [6] 0.55% | RAM network inhibition [7] 3.7%

CCCCn1c2nc3ccccc3nc2c2c(=N)oc(C)nc21
inactive: growth inhibition [1] -7.3% | growth inhibition [2] -6.79% | viability increase [3] -4.49% | viability [4] 96.6% | viability [5] 85.1% | inhibition [6] 0.265% | RAM network inhibition [7] 0.62%

CC(=O)c1cccc(NC(=O)N2CCCC2C(=O)NCc2ccccc2)c1 (stereo unspecified)
inactive: growth inhibition [1] -6.55% | growth inhibition [2] -11.5% | viability increase [3] -1.13% | viability [4] 104% | viability [5] 100% | inhibition [6] 0.87% | RAM network inhibition [7] 1.46%

O=C(c1cccs1)n1cc(C(=S)N2CCOCC2)c2ccccc21
inactive: growth inhibition [1] -4.95% | growth inhibition [2] -0.915% | viability increase [3] -0.89% | viability [4] 94.2% | viability [5] 88.1% | inhibition [6] 1.71% | RAM network inhibition [7] 4.07%

Cc1cccc(C)c1Nc1nc2ccccc2o1
inactive: growth inhibition [1] -7.32% | growth inhibition [2] 11.5% | viability increase [3] -0.76% | viability [4] 93.3% | viability [5] 94.3% | inhibition [6] 1.97% | RAM network inhibition [7] -0.32%

CCOC(=O)N1CCC(NC(=O)Cn2nc(Cc3ccncc3)c3ccccc3c2=O)CC1
inactive: growth inhibition [1] -6.68% | growth inhibition [2] 3.71% | viability increase [3] -0.79% | viability [4] 94% | viability [5] 95.7% | inhibition [6] -0.58% | RAM network inhibition [7] 0.52%

COc1ccc(CN2CCCCC2c2cccnc2)c(OC)c1C (stereo unspecified)
inactive: growth inhibition [1] -1.37% | growth inhibition [2] 0.92% | viability increase [3] -2.86% | viability [4] 92.1% | viability [5] 99% | inhibition [6] 1.25% | RAM network inhibition [7] 1.37%

O=C(NCc1cn2ccsc2n1)c1cccs1
inactive: growth inhibition [1] -11.6% | growth inhibition [2] 2.67% | viability increase [3] -2.88% | viability [4] 95.1% | viability [5] 95.8% | inhibition [6] 1.04% | RAM network inhibition [7] 7.64%

Cc1ccc(Cl)cc1NC(=O)Cn1cc2c(n1)CCCC2
inactive: growth inhibition [1] -3.65% | growth inhibition [2] 8.66% | viability increase [3] -2.72% | viability [4] 110% | viability [5] 97% | inhibition [6] -0.18% | RAM network inhibition [7] 0.23%

COc1cc2ccccc2cc1-c1nnc(COc2ccccc2)o1
inactive: growth inhibition [1] -8.96% | growth inhibition [2] -14.4% | viability increase [3] -2.61% | viability [4] 98.2% | viability [5] 83.4% | inhibition [6] 4% | RAM network inhibition [7] 2.39%
